The source made the active and inactive calls. The rule behind the calls is not given here.
Key:
[1] = biological target: T1, Histone acetyltransferase KAT2B (Homo sapiens, UniProt Q92831); experiment: Binding affinity to human N-terminal His-tagged PCAF by isothermal titration calorimetry
Target sequence in this assay (Q92831 whole entry): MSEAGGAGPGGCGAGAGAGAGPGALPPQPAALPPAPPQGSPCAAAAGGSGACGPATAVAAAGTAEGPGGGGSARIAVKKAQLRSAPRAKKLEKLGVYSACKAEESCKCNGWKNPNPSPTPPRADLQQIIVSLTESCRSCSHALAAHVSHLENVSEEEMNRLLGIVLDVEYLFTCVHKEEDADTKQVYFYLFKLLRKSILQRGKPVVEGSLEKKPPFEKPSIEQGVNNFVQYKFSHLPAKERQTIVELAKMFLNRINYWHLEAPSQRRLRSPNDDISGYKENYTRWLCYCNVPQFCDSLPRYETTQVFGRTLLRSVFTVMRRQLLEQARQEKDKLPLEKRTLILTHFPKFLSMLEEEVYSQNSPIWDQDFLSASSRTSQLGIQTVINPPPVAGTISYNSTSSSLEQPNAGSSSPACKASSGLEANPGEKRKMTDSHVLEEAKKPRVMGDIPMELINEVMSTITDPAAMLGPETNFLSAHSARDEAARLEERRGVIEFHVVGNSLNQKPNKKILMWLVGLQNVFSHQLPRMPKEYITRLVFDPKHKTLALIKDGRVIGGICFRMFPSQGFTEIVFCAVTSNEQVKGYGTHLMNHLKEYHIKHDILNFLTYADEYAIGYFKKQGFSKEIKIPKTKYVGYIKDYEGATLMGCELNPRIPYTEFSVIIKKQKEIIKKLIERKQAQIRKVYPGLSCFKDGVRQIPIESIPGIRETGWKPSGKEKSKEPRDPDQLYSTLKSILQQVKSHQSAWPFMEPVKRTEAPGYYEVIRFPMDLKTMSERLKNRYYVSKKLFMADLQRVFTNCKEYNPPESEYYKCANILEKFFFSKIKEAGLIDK

[2] = biological target: T1, Histone acetyltransferase KAT2B; experiment: Binding affinity to human N-terminal His-tagged PCAF assessed as change in melting temperature at 10 uM by SYPRO orange dye-based fluorescence assay
How it was run: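 Thermal shift with His-tagged human bromodomain at 2 μM final in 10 mM HEPES pH 7.5, 500 mM NaCl. Compound at 10 μM final with 0.1% DMSO; SYPRO Orange at 1:1000. Equilibrated 3 min at 25 °C, then heated from 25 to 95 °C at 1 °C/min. Melting temperature shift taken from fluorescence; at least duplicate.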
Target sequence in this assay (Q92831 whole entry, looked up): as the sequence (Q92831 whole entry) above

[3] = biological target: T1, Histone acetyltransferase KAT2B; experiment: Inhibition of Halo-tagged histone H3.3 binding to N-terminal Nano luciferase-fused full-length PCAF (unknown origin) expressed in HEK293T cells co-expressing C-terminal Halo-tagged histone H3.3 measured after 18 hrs by 618 fluorescent ligand-based BRET assay; assay type: cell-based
How it was run: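 HEK293T cells co-transfected with histone H3.3-HaloTag and PCAF-NanoLuc. After 20 h, cells replated at 2×10^5/ml in phenol red-free DMEM with 4% FBS, with or without 100 nM NanoBRET 618 ligand. Compound dilutions or DMSO added, then 18 h at 37 °C, 5% CO2. Nano-Glo substrate added; 610/460 nm ratio minus no-ligand blank, in mBU; n = 2 biological replicates.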

MEF [4] = experiment: Effect on Unc5a gene expression in MEF cells at 2.5 uM measured after 48 hrs by RNA-sequencing analysis relative to control; assay type: functional, Mus musculus
How it was run: (§1)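 Mouse embryonic fibroblasts treated 48 h; negative-control enantiomer at 2.5 µM, DMSO as blank. Total RNA extracted with TRIzol, checked by NanoDrop, then RNA-seq with n = 3 per set. Genes called changed at >1.5-fold with p < 0.05 against blank.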

MEF [5] = experiment: Effect on Slitrk6 gene expression in MEF cells at 2.5 uM measured after 48 hrs by RNA-sequencing analysis relative to control; assay type: functional, Mus musculus; how it was run: as §1
MEF [6] = experiment: Effect on Dlx4 gene expression in MEF cells at 2.5 uM measured after 48 hrs by RNA-sequencing analysis relative to control; assay type: functional, Mus musculus; how it was run: as §1
MEF [7] = experiment: Effect on Gm3173 gene expression in MEF cells at 2.5 uM measured after 48 hrs by RNA-sequencing analysis relative to control; assay type: functional, Mus musculus; how it was run: as §1
MEF [8] = experiment: Effect on Lonrf3 gene expression in MEF cells at 2.5 uM measured after 48 hrs by RNA-sequencing analysis relative to control; assay type: functional, Mus musculus; how it was run: as §1
MEF [9] = experiment: Effect on Gabra4 gene expression in MEF cells at 2.5 uM measured after 48 hrs by RNA-sequencing analysis relative to control; assay type: functional, Mus musculus; how it was run: as §1
MEF [10] = experiment: Effect on Clec5a gene expression in MEF cells at 2.5 uM measured after 48 hrs by RNA-sequencing analysis relative to control; assay type: functional, Mus musculus; how it was run: as §1
MEF [11] = experiment: Effect on Slco1a5 gene expression in MEF cells at 2.5 uM measured after 48 hrs by RNA-sequencing analysis relative to control; assay type: functional, Mus musculus; how it was run: as §1
MEF [12] = experiment: Effect on Slc26a7 gene expression in MEF cells at 2.5 uM measured after 48 hrs by RNA-sequencing analysis relative to control; assay type: functional, Mus musculus; how it was run: as §1
MEF [13] = experiment: Effect on H60b gene expression in MEF cells at 2.5 uM measured after 48 hrs by RNA-sequencing analysis relative to control; assay type: functional, Mus musculus; how it was run: as §1
MEF [14] = experiment: Effect on Kcnk10 gene expression in MEF cells at 2.5 uM measured after 48 hrs by RNA-sequencing analysis relative to control; assay type: functional, Mus musculus; how it was run: as §1
MEF [15] = experiment: Effect on Srcin1 gene expression in MEF cells at 2.5 uM measured after 48 hrs by RNA-sequencing analysis relative to control; assay type: functional, Mus musculus; how it was run: as §1
MEF [16] = experiment: Effect on Bmp3 gene expression in MEF cells at 2.5 uM measured after 48 hrs by RNA-sequencing analysis relative to control; assay type: functional, Mus musculus; how it was run: as §1
MEF [17] = experiment: Effect on Icos gene expression in MEF cells at 2.5 uM measured after 48 hrs by RNA-sequencing analysis relative to control; assay type: functional, Mus musculus; how it was run: as §1
MEF [18] = experiment: Effect on Tnfsf15 gene expression in MEF cells at 2.5 uM measured after 48 hrs by RNA-sequencing analysis relative to control; assay type: functional, Mus musculus; how it was run: as §1
MEF [19] = experiment: Effect on S100a8 gene expression in MEF cells at 2.5 uM measured after 48 hrs by RNA-sequencing analysis relative to control; assay type: functional, Mus musculus; how it was run: as §1
MEF [20] = experiment: Effect on Erbb3 gene expression in MEF cells at 2.5 uM measured after 48 hrs by RNA-sequencing analysis relative to control; assay type: functional, Mus musculus; how it was run: as §1
MEF [21] = experiment: Effect on Zfp551 gene expression in MEF cells at 2.5 uM measured after 48 hrs by RNA-sequencing analysis relative to control; assay type: functional, Mus musculus; how it was run: as §1
MEF [22] = experiment: Effect on Hkdc1 gene expression in MEF cells at 2.5 uM measured after 48 hrs by RNA-sequencing analysis relative to control; assay type: functional, Mus musculus; how it was run: as §1
MEF [23] = experiment: Effect on Celsr1 gene expression in MEF cells at 2.5 uM measured after 48 hrs by RNA-sequencing analysis relative to control; assay type: functional, Mus musculus; how it was run: as §1
MEF [24] = experiment: Effect on Pyhin1 gene expression in MEF cells at 2.5 uM measured after 48 hrs by RNA-sequencing analysis relative to control; assay type: functional, Mus musculus; how it was run: as §1
MEF [25] = experiment: Effect on Pkdrej gene expression in MEF cells at 2.5 uM measured after 48 hrs by RNA-sequencing analysis relative to control; assay type: functional, Mus musculus; how it was run: as §1
MEF [26] = experiment: Effect on Ttbk1 gene expression in MEF cells at 2.5 uM measured after 48 hrs by RNA-sequencing analysis relative to control; assay type: functional, Mus musculus; how it was run: as §1
MEF [27] = experiment: Effect on Fmn2 gene expression in MEF cells at 2.5 uM measured after 48 hrs by RNA-sequencing analysis relative to control; assay type: functional, Mus musculus; how it was run: as §1
MEF [28] = experiment: Effect on Mpz gene expression in MEF cells at 2.5 uM measured after 48 hrs by RNA-sequencing analysis relative to control; assay type: functional, Mus musculus; how it was run: as §1
MEF [29] = experiment: Effect on Hpgd gene expression in MEF cells at 2.5 uM measured after 48 hrs by RNA-sequencing analysis relative to control; assay type: functional, Mus musculus; how it was run: as §1
MEF [30] = experiment: Effect on Klk9 gene expression in MEF cells at 2.5 uM measured after 48 hrs by RNA-sequencing analysis relative to control; assay type: functional, Mus musculus; how it was run: as §1
MEF [31] = experiment: Effect on P2rx6 gene expression in MEF cells at 2.5 uM measured after 48 hrs by RNA-sequencing analysis relative to control; assay type: functional, Mus musculus; how it was run: as §1
MEF [32] = experiment: Effect on Tfap4 gene expression in MEF cells at 2.5 uM measured after 48 hrs by RNA-sequencing analysis relative to control; assay type: functional, Mus musculus; how it was run: as §1
MEF [33] = experiment: Effect on Myh3 gene expression in MEF cells at 2.5 uM measured after 48 hrs by RNA-sequencing analysis relative to control; assay type: functional, Mus musculus; how it was run: as §1
MEF [34] = experiment: Effect on Acod1 gene expression in MEF cells at 2.5 uM measured after 48 hrs by RNA-sequencing analysis relative to control; assay type: functional, Mus musculus; how it was run: as §1
MEF [35] = experiment: Effect on Nuggc gene expression in MEF cells at 2.5 uM measured after 48 hrs by RNA-sequencing analysis relative to control; assay type: functional, Mus musculus; how it was run: as §1
MEF [36] = experiment: Effect on Tnnt2 gene expression in MEF cells at 2.5 uM measured after 48 hrs by RNA-sequencing analysis relative to control; assay type: functional, Mus musculus; how it was run: as §1

| Structure (SMILES) | Kd [1] [nM] | ΔTm [2] [°C] | inhibition [3] | fold change (FC) (MEF [4]) | fold change (FC) (MEF [5]) | fold change (FC) (MEF [6]) | fold change (FC) (MEF [7]) | fold change (FC) (MEF [8]) | fold change (FC) (MEF [9]) | fold change (FC) (MEF [10]) | fold change (FC) (MEF [11]) | fold change (FC) (MEF [12]) | fold change (FC) (MEF [13]) | fold change (FC) (MEF [14]) | fold change (FC) (MEF [15]) | fold change (FC) (MEF [16]) | fold change (FC) (MEF [17]) | fold change (FC) (MEF [18]) | fold change (FC) (MEF [19]) | fold change (FC) (MEF [20]) | also measured |
| --- | --- | --- | --- | --- | --- | --- | --- | --- | --- | --- | --- | --- | --- | --- | --- | --- | --- | --- | --- | --- | --- |
| CN1C[C@H](Nc2nc3cc[nH]c3c(=O)n2C)C[C@H](c2ccc3c(c2)OCCO3)C1 | 78 | 9.5 | Dose-dependent effect | >1.5 | >1.5 | >1.5 | >1.5 | >1.5 | >1.5 | >1.5 | >1.5 | >1.5 | >1.5 | >1.5 | >1.5 | >1.5 | >1.5 | >1.5 | >1.5 | >1.5 | IC50 [3]: 118 nM; fold change (FC) (MEF [21]): >1.5; fold change (FC) (MEF [22]): >1.5; fold change (FC) (MEF [23]): >1.5; fold change (FC) (MEF [24]): >1.5; fold change (FC) (MEF [25]): >1.5; fold change (FC) (MEF [26]): >1.5; fold change (FC) (MEF [27]): >1.5; fold change (FC) (MEF [28]): >1.5; fold change (FC) (MEF [29]): >1.5; fold change (FC) (MEF [30]): >1.5; fold change (FC) (MEF [31]): >1.5; fold change (FC) (MEF [32]): >1.5; fold change (FC) (MEF [33]): >1.5; fold change (FC) (MEF [34]): >1.5; fold change (FC) (MEF [35]): >1.5; fold change (FC) (MEF [36]): >1.5 |
| CN1C[C@@H](Nc2nc3cc[nH]c3c(=O)n2C)C[C@@H](c2ccc3c(c2)OCCO3)C1 | > 10000 | 0.7 | inactive | >1.5 | >1.5 | >1.5 | >1.5 | >1.5 | >1.5 | >1.5 | >1.5 | >1.5 | >1.5 | >1.5 | >1.5 | >1.5 | >1.5 | >1.5 | >1.5 | >1.5 | fold change (FC) (MEF [21]): >1.5; fold change (FC) (MEF [22]): >1.5; fold change (FC) (MEF [23]): >1.5; fold change (FC) (MEF [24]): >1.5; fold change (FC) (MEF [25]): >1.5; fold change (FC) (MEF [26]): >1.5; fold change (FC) (MEF [27]): >1.5; fold change (FC) (MEF [28]): >1.5; fold change (FC) (MEF [29]): >1.5; fold change (FC) (MEF [30]): >1.5; fold change (FC) (MEF [31]): >1.5; fold change (FC) (MEF [32]): >1.5; fold change (FC) (MEF [33]): >1.5; fold change (FC) (MEF [34]): >1.5; fold change (FC) (MEF [35]): >1.5; fold change (FC) (MEF [36]): >1.5 |
